Reference: ChEMBL document CHEMBL5252663, “Evaluation of 1,3,4-Thiadiazole Carbonic Anhydrase Inhibitors for Gut Decolonization of Vancomycin-Resistant Enterococci” (ACS Med Chem Lett, 2023)
≈ marks a conversion by molar mass, not a printed value. Calls of active or inactive are those of the source. The calls are words filed in the database; no cut-off is given here.

How the values were obtained:
Enterococcus faecium [1] = test: Antibacterial activity against Enterococcus faecium HM-952 assessed as inhibition of bacterial growth incubated for 18 to 20 hrs by broth microdilution assay; format: functional; settings: time 18-20 hrs
Enterococcus faecium [2] = test: Antibacterial activity against vancomycin-resistant Enterococcus faecium HM-952 infected in C57BL/6 mouse assessed as log reduction in bacterial colony forming unit in feces at 20 mg/kg,po qd measured after 5 days of administration; format: functional; settings: time 5 day
Outline: (§1)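 C57BL/6 mice given ampicillin in drinking water (0.5 g/L) for 7 days, then gavaged orally with 5.39 × 10^8 CFU/mL E. faecium HM-952. Colonization was allowed for 7 days. Randomized groups (n = 7) got 20 mg/kg by oral gavage once daily for 8 days. Vehicle was dimethylacetamide:20% propylene glycol:40% PEG 400:30% PBS. Fecal CFU was counted on days 0, 3, 5 and 7, and ileal and cecal CFU at day 9 after euthanasia. Comparison was against vehicle.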

Enterococcus faecium [3] = test: Antibacterial activity against vancomycin-resistant Enterococcus faecium HM-952 infected in C57BL/6 mouse assessed as reduction in bacterial burden in feces at 20 mg/kg,po qd measured after 7 days of administration; format: functional; set-up: scale not given: the % may be the effect or the level left; settings: time 7 day; outline: as §1
Enterococcus faecium [4] = test: Antibacterial activity against vancomycin-resistant Enterococcus faecium HM-952 infected in C57BL/6 mouse assessed as reduction in bacterial burden in feces at 20 mg/kg,po qd measured after 3 days of administration; format: functional; outline: as §1
Enterococcus faecium [5] = test: Antibacterial activity against vancomycin-resistant Enterococcus faecium HM-952 infected in C57BL/6 mouse assessed as reduction in bacterial burden in feces at 20 mg/kg,po qd measured after 5 days of administration; format: functional; set-up: scale not given: the % may be the effect or the level left; outline: as §1
Enterococcus faecium [6] = test: Antibacterial activity against vancomycin-resistant Enterococcus faecium HM-952 infected in C57BL/6 mouse assessed as log reduction in bacterial colony forming unit in feces at 20 mg/kg,po qd measured after 7 days of administration; format: functional; settings: time 7 day; outline: as §1
[7] = Apparent permeability across apical to basolateral side in human Caco2 cells; format: ADME, cell-based; settings: Caco-2
Outline: (§2)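 Caco-2 monolayer transport measured in both directions, apical→basolateral and basolateral→apical, and reported as apparent permeability (×10–6 cm/s). Efflux ratio is calculated as Papp B→A divided by Papp A→B.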

[8] = Distribution coefficient between 1-Octanol and PBS buffer, logD of the compound at pH 7.4 incubated for 140 mins by HPLC anlaysis; format: physicochemical; settings: 1-octanol/PBS buffer
Enterococcus faecium [9] = test: Antibacterial activity against vancomycin-resistant Enterococcus faecium HM-952 infected in C57BL/6 mouse assessed as reduction in bacterial burden in cecum at 20 mg/kg,po qd measured after 9 days of administration; format: functional; set-up: scale not given: the % may be the effect or the level left; settings: time 9 day; outline: as §1
Enterococcus faecium [10] = test: Antibacterial activity against vancomycin-resistant Enterococcus faecium HM-952 infected in C57BL/6 mouse assessed as log reduction in bacterial colony forming unit in cecum at 20 mg/kg,po qd measured after 9 days of administration; format: functional; settings: time 9 day; outline: as §1
Enterococcus faecium [11] = test: Antibacterial activity against vancomycin-resistant Enterococcus faecium HM-952 infected in C57BL/6 mouse assessed as reduction in bacterial burden in ileum at 20 mg/kg,po qd measured after 9 days of administration; format: functional; set-up: scale not given: the % may be the effect or the level left; settings: time 9 day; outline: as §1
Enterococcus faecium [12] = test: Antibacterial activity against vancomycin-resistant Enterococcus faecium HM-952 infected in C57BL/6 mouse assessed as log reduction in bacterial colony forming unit in ileum at 20 mg/kg,po qd measured after 9 days of administration; format: functional; settings: time 9 day; outline: as §1
[13] = Apparent permeability across basolateral to apical side in human Caco2 cells; format: ADME, cell-based; settings: Caco-2; outline: as §2
[14] = Permeability across apical to basolateral side in human Caco-2 cells assessed as drug recovery; format: ADME, cell-based; settings: read-out: Drug recovery
[15] = Distribution coefficient between 1-Octanol and PBS buffer, logD of the compound at pH 6.5 incubated for 140 mins by HPLC anlaysis; format: physicochemical; settings: 1-octanol/PBS buffer
Enterococcus faecium [16] = test: Antibacterial activity against vancomycin-resistant Enterococcus faecium HM-952 infected in C57BL/6 mouse assessed as log reduction in bacterial colony forming unit in feces at 20 mg/kg,po qd measured after 3 days of administration; format: functional; settings: time 3 day; outline: as §1
[17] = Efflux ratio of apparent permeability across basolateral to apical over apical to basolateral side in human Caco2 cells; format: ADME, cell-based; settings: Caco-2; outline: as §2
[18] = Aqueous solubility of the compound in PBS buffer at pH 7.4 by HPLC analysis; format: physicochemical
Outline: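 Solubility is measured in phosphate-buffered saline at pH 7.4 and quantified against a calibration curve whose highest point is 200 μM, so the upper reportable value is >200 μM.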

Row | Structure (SMILES) | MIC (Enterococcus faecium [1]) [µg/mL] | Activity (Enterococcus faecium [2]) [log10CFU] | Activity (Enterococcus faecium [3]) [%] | Activity (Enterococcus faecium [4]; time 3.0 day) | Activity (Enterococcus faecium [5]; time 5 day) [%] | Activity (Enterococcus faecium [6]) [log10CFU] | Papp A→B [7] [×10⁻⁶ cm/s] | logD at 2.333 h [8] | Activity (Enterococcus faecium [9]) [%] | Activity (Enterococcus faecium [10]) [log10CFU] | Activity (Enterococcus faecium [11]) [%] | Activity (Enterococcus faecium [12]) [log10CFU] | Papp B→A [13] [×10⁻⁶ cm/s] | recovery [14] [%] | logD at 2.333 h [15] | Activity (Enterococcus faecium [16]) [log10CFU] | efflux ratio [17] | solubility [18] [µM] | Activity (Enterococcus faecium [4]; time 3 day) [%] | Activity (Enterococcus faecium [5]; time 5.0 day)
1 | CC(=O)NC[C@H]1CN(c2ccc(N3CCOCC3)c(F)c2)C(=O)O1 [LINEZOLID] | 1 (≈ 2.96 µM) | 0.87 | 91.5 | Active | 86.5 | 1.07 |  |  |  |  |  |  |  |  |  |  |  |  |  | 
2 | CC(C)(C)CC(=O)Nc1nnc(S(N)(=O)=O)s1 | 0.03 (≈ 0.108 µM) | 1.13 | 99.3 |  | 92.6 | 2.16 | 3.7 | 1.36 | 99.6 | 2.36 | 98.9 | 1.98 | 8.2 | 80 | 1.55 | 1 | 2.22 | > 200 | 90 | 
3 | NS(=O)(=O)c1nnc(NC(=O)CCC2CCCCC2)s1 | 0.03 (≈ 0.0942 µM) | 1.13 | 99.3 |  | 92.6 | 2.16 |  | 2.26 | 97.3 | 1.57 | 94.1 | 1.13 |  | 35 | 2.47 | 1 | 2.17 | 33 (≈ 10.5 µg/mL) | 90 | 
4 | NS(=O)(=O)c1nnc(NC(=O)CN2CCOCC2)s1 | 1 (≈ 3.25 µM) | 1.13 | 99.3 |  | 92.6 | 2.16 |  | -1.38 | 98.8 | 1.92 | 97.6 | 1.62 |  |  | -0.97 | 1 |  | 127 (≈ 39 µg/mL) | 90 | 
5 | CC(=O)Nc1nnc(S(N)(=O)=O)s1 [ACETAZOLAMIDE] | 1 (≈ 4.5 µM) |  | 99.3 |  |  | 2.16 |  |  | 99.7 | 2.59 | 99.7 | 2.59 |  |  |  | 1 |  |  | 90 | Active
